Compound activity deposited in PubChem by Johns Hopkins Ion Channel Center.
KCNQ1 block – inhibitors of human KCNQ1 channel, primary screen, cell-based, thallium flux, high-throughput | Potassium voltage-gated channel subfamily KQT member 1 (Homo sapiens), P51787 | CHO-K1 KCNQ1, FluxOR thallium flux fluorescence; stronger effect = higher value | B-score at 10 µM | hit rate 1.3% among 310,000;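 active = compounds whose thallium flux B-score, printed positive for inhibition, exceeds three library SD while starting fluorescence stays within three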;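 note: channel opened by potassium depolarization with thallium stimulus after 20 min compound exposure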
KCNK9 block – KCNK9 potassium channel inhibitors, primary screen, HEK293 cells, thallium flux | AID 488922, 2010 | FluxOR thallium flux fluorescence; stronger effect = lower value | hit rate 1.2% among 310,000 | B-score at 10 µM | Potassium channel subfamily K member 9 (Homo sapiens), Q9NPC2;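 active = ratio B-score over 3 SD below the library mean, with starting fluorescence within 5 SD of its mean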;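 note: negative B-score means less thallium flux so channel inhibition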
Target sequence (Q9NPC2 whole entry, looked up): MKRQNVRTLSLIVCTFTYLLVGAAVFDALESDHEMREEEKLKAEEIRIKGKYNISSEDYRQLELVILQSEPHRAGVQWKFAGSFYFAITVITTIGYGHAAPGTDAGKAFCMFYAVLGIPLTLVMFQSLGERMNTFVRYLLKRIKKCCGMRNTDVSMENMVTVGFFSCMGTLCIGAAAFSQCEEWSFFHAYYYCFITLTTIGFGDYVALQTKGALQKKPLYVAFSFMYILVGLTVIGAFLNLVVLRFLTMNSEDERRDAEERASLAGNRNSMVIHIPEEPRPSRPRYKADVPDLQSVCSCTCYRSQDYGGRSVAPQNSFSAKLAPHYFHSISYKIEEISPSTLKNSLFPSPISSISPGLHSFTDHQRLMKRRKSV
KCNK3 inh – human KCNK3 channel inhibitors, primary screen, CHO cells, FluxOR thallium flux, B-score; Potassium channel subfamily K member 3 (Homo sapiens), O14649; FluxOR fluorescence; stronger effect = lower value; B-score at 10 µM; hit rate 0.84% among 340,000; AID 602410, 2012;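 active = B-score under library mean minus 4 SD, starting fluorescence ratio at most library mean plus 5 SD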;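 note: more negative B-score means stronger inhibition of thallium flux through KCNK3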
Kir21 block – inhibitors of mouse Kir2.1 inward-rectifier potassium channel. AID 1672, 2009. hit rate 0.85% among 310,000. HEK293-Kir2.1, FluxOR thallium flux fluorescence; stronger effect = lower value. B-score at 10 µM;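 active = fluorescence ratio B-score at or below minus 3 SD of library scores, with starting-brightness B-score within 2 SD, cut at about -4.2 in these data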;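 note: channel flux triggered by added potassium and thallium sulfate stimulus; B-score of peak minus minimum fluorescence over baseline after thallium stimulus; more negative B-score means stronger Kir2.1 block with less thallium influx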
KCNQ1 act – potentiators or activators of KCNQ1 channel, primary screen, cell-based, thallium flux, high-throughput | CHO-K1 KCNQ1, thallium flux FluxOR fluorescence; stronger effect = higher value | hit rate 0.35% among 310,000 | B-score at 10 µM;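 active = fluorescence ratio B-score, a plate-corrected score, at least three library SD, with initial intensity B-score within 5 SD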
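Test system: CHO-K1 cells stably expressing KCNQ1 / Medium: assay buffer / Also added: depolarizing K+/Tl+ stimulus, K2SO4 and Tl2SO4 each 12.5 mM in 5x stock / Incubation: 90 min dye loading and 20 min compound exposure, both at room temperature / Signal: thallium influx via FluxOR fluorescence, kinetic imaging / Evaluation: B score of baseline-normalized fluorescence ratio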
hERG protect – hERG rescue from dofetilide block, primary screen, cell-based, CHO-hERG, FluxOR thallium flux, dofetilide IC70; dofetilide IC70 present; activation (rescue from dofetilide block), less the hit threshold, % at 10 µM; hit rate 0.51% among 310,000;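 active = activation above the mean of controls blocked by dofetilide plus 5 SD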;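 note: thallium influx through hERG after potassium depolarization seen as dye fluorescence rise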
* = called active by the depositor. Compounds with a hit are over-represented: about 3.7% of the library has one in this group of screens.

`O=C1NC(=S)S/C1=C\c1ccc2ccccc2c1` gave KCNQ1 block inactive, KCNK9 block inactive, KCNK3 inh inactive, Kir21 block 0.8, KCNQ1 act 49* and hERG protect 35.7*.
For COc1cc(/C=C2\SC(=S)NC2=O)ccc1OS(=O)(=O)c1ccccc1 the results were KCNQ1 block inactive, KCNK9 block inactive, Kir21 block 0.04, KCNQ1 act 26* and hERG protect -12.1.
Screening CCOC(=O)c1ccc(/C=C2/C=C(c3ccccc3)N(c3ccc(Cl)c(C(=O)O)c3)C2=O)cc1 returned KCNQ1 block 11*, KCNK9 block inactive, KCNK3 inh inactive, Kir21 block -6.57, KCNQ1 act inactive and hERG protect -23.8.
Screening O=C(Nc1cccc(Cl)c1N1CCCC1)c1cc2ccccc2o1 returned KCNQ1 block inactive, KCNK9 block inactive, KCNK3 inh inactive, Kir21 block 0.77, KCNQ1 act inactive and hERG protect -13.1.
`COc1cc(OC)c(OC)cc1CN1CCN(c2ccccc2OC)CC1` gave KCNQ1 block inactive, KCNK9 block inactive, KCNK3 inh inactive, Kir21 block 0.02, KCNQ1 act inactive and hERG protect -7.7.
For CCC(C)N(C(=O)CSc1ccc(NC(C)=O)cc1)C1CCS(=O)(=O)C1 (centres undefined) the results were KCNQ1 block inactive, KCNK9 block inactive, KCNK3 inh inactive, Kir21 block 0.51, KCNQ1 act inactive and hERG protect -10.8.
`NC(=O)C1CCN(C(=O)CSc2nc3ccccc3s2)CC1` gave KCNQ1 block inactive, KCNK9 block inactive, KCNK3 inh inactive, Kir21 block 0.13, KCNQ1 act inactive and hERG protect 5.6*.
`Cc1ccc(-n2cc(CNCCc3cscn3)c(-c3ccc(F)cc3)n2)cc1` gave KCNQ1 block inactive, KCNK9 block inactive, KCNK3 inh inactive, Kir21 block -2.65, KCNQ1 act inactive and hERG protect -20.5.
For CN1CCC(NCCC(c2ccc(F)cc2)c2ccc(Cl)cc2)CC1 (centres undefined) the results were KCNQ1 block inactive, KCNK9 block inactive, KCNK3 inh inactive, Kir21 block -6.7*, KCNQ1 act inactive and hERG protect -9.4.
Screening CCCCOC(=O)Cn1c(=O)n(CC(=O)OCCCC)c2ccccc21 returned KCNQ1 block inactive, KCNK9 block inactive, KCNK3 inh inactive, Kir21 block -6.07*, KCNQ1 act inactive and hERG protect -7.4.
Screening CCCC(=O)NC(=S)Nc1ccccc1N1CCOCC1 returned KCNQ1 block inactive, KCNK9 block inactive, KCNK3 inh inactive, Kir21 block -0.13, KCNQ1 act inactive and hERG protect 0.3.
O=C(COc1ccc(F)cc1)N1c2ccccc2CCc2ccccc21 was read as KCNQ1 block inactive, KCNK9 block inactive, KCNK3 inh inactive, Kir21 block -3.59, KCNQ1 act inactive and hERG protect -3.8.
`Cc1ccc(NC(=O)CSc2nnc(-c3cccs3)o2)cc1S(=O)(=O)N1CCCCC1` gave KCNQ1 block inactive, KCNK9 block inactive, KCNK3 inh inactive, Kir21 block 0.05, KCNQ1 act inactive and hERG protect -3.7.
Screening CCC1CCCCN1C(=O)CCCOc1ccccc1 (centres undefined) returned KCNQ1 block inactive, KCNK9 block inactive, KCNK3 inh inactive, Kir21 block -2.01, KCNQ1 act inactive and hERG protect -10.3.
`COc1ccc2ccccc2c1C1CC(=O)N2CN(C)CSC2=C1C#N` (centres undefined) gave KCNQ1 block 6*, KCNK9 block inactive, KCNK3 inh inactive, Kir21 block -0.25, KCNQ1 act inactive and hERG protect -17.4.
For O=C(c1cnn(C(=O)c2ccc(O)cc2)c1)c1ccccc1O the results were KCNQ1 block 6*, KCNK9 block inactive, Kir21 block -0.09, KCNQ1 act inactive and hERG protect -11.4.
Screening COc1ccc(C(=O)NC(=S)N(C)C2CCCCC2)cc1Br returned KCNQ1 block inactive, KCNK9 block inactive, KCNK3 inh inactive, Kir21 block 0.72, KCNQ1 act inactive and hERG protect 6.2*.
Screening COc1cc(CNC2CCCCCCC2)cc(Cl)c1OCC(N)=O returned KCNQ1 block inactive, KCNK9 block inactive, KCNK3 inh inactive, Kir21 block -0.99, KCNQ1 act inactive and hERG protect -2.4.
Screening CN(c1ccc(F)cc1)S(=O)(=O)c1ccc(Cl)c(C(=O)Nc2ccc3c(c2)CCC3)c1 returned KCNQ1 block inactive, KCNK9 block -6.9*, KCNK3 inh inactive, Kir21 block 0.9, KCNQ1 act inactive and hERG protect -11.2.
Screening O=C(Cn1c(=O)c2c(ncn2Cc2ccccc2)n(Cc2ccccc2)c1=O)N1CCCC1 returned KCNQ1 block inactive, KCNK9 block inactive, KCNK3 inh inactive, Kir21 block -0.25, KCNQ1 act inactive and hERG protect -9.4.
`Cc1cc(C)n(/N=C/c2cc([N+](=O)[O-])ccc2O)c(=O)c1` gave KCNQ1 block inactive, KCNK9 block inactive, KCNK3 inh inactive, Kir21 block 0.42, KCNQ1 act inactive and hERG protect -4.2.
Screening Cc1onc(-c2ccccc2)c1CNC(=O)C1COc2ccccc2O1 (centres undefined) returned KCNQ1 block inactive, KCNK9 block inactive, KCNK3 inh inactive, Kir21 block -5.43*, KCNQ1 act inactive and hERG protect -9.5.
For O=C(NC(=S)Nc1ccccc1N1CCOCC1)c1sc2ccccc2c1Cl the results were KCNQ1 block inactive, KCNK9 block inactive, KCNK3 inh inactive, Kir21 block 1.17, KCNQ1 act 13* and hERG protect -6.5.
COc1ccc(NC(=O)c2cccc(NC(=O)c3ccccc3)c2)c(OC)c1 was read as KCNQ1 block inactive, KCNK9 block inactive, KCNK3 inh inactive, Kir21 block -0.74, KCNQ1 act inactive and hERG protect 0.0.
`O=[N+]([O-])c1ccccc1-c1ccc(CN2CCN(c3ccccc3)CC2)o1` gave KCNQ1 block inactive, KCNK9 block inactive, KCNK3 inh inactive, Kir21 block 1.17, KCNQ1 act inactive and hERG protect -12.0.
